Published values gathered from unrelated publications.
Compare with care: the assays were run in different laboratories.
Target: Receptor-interacting serine/threonine-protein kinase 4 (RIPK4, Homo sapiens, UniProt P57078)
One construct used (P57078 1-832): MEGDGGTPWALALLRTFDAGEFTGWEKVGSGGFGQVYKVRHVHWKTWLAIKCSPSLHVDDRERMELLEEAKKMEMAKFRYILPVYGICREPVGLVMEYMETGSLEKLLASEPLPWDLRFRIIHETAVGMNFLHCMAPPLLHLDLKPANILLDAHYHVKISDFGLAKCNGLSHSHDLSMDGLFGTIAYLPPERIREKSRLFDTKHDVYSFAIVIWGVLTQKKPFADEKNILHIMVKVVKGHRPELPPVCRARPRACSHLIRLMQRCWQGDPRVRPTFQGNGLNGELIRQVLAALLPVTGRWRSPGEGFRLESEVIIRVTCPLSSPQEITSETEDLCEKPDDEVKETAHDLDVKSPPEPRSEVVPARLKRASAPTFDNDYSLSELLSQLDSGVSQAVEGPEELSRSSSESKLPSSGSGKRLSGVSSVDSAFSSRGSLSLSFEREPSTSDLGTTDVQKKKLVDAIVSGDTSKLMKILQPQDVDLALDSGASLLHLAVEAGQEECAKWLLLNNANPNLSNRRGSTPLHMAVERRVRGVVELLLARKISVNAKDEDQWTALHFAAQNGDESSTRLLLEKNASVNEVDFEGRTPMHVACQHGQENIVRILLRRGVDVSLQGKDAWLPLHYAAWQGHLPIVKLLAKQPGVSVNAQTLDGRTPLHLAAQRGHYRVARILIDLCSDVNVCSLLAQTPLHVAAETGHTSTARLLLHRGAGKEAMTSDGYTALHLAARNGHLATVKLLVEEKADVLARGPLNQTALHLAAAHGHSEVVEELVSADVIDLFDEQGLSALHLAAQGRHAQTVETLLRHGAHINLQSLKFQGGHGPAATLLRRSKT

COc1cc(-c2cn(C3CCc4ccccc4N(CC(F)(F)F)C3=O)nn2)ccc1-n1ccc(C)n1 (stereo not drawn)  remaining binding (cell-free assay, competition with immobilised ligand; 1 µM): 52%
O=C(Nc1c[nH]nc1C(=O)NC1CCNCC1)c1cc(F)cc(F)c1  remaining binding (binding, competition with immobilised ligand; 1 µM): 100%
O=S(=O)(NC1CCC(c2cc(F)ccc2F)(S(=O)(=O)c2ccc(Cl)cc2)CC1)C(F)(F)F (stereo not drawn)  remaining binding (cell-free assay, competition with immobilised ligand; 1 µM): 91%
CN(CCCC(F)(F)F)c1nccc(-c2cnn3ncccc23)n1  remaining binding (binding; 1 µM): 100%
N#CC1(c2ccccn2)CCN(Cc2cc(C(=O)N3CCCC3)c(=O)n3ccccc23)CC1  remaining binding (cell-free assay, competition with immobilised ligand; 1 µM): 100%
Cc1cnc(Nc2ccc(C(=O)N3CCC(N4CCCC4)CC3)cc2)nc1-c1cc2ccccc2s1  remaining binding (binding, competition with immobilised ligand; 1 µM): 28%
N[C@@H]1CCN(c2nccc(-c3cnn4ncccc34)n2)C1  remaining binding (binding; 1 µM): 100%
COc1ncc2cc3ccccc3nc2c1C#N  remaining binding (cell-free assay, competition with immobilised ligand; 5 µM): 100%
CC1CCCN1c1nccc(-c2cnn3ncccc23)n1 (stereo not drawn)  remaining binding (binding; 1 µM): 98%
Nc1ncc2c(n1)-c1c([nH]c3ccc(C#CC4CC4)cc13)CCCC2  remaining binding (binding, competition with immobilised ligand; 1 µM): 100%
O=C(NCCCC1CCCCC1)c1ccc(CNC(=O)c2cnn(-c3ccccc3)c2C(F)(F)F)cc1  remaining binding (cell-free assay, competition with immobilised ligand; 0.1 µM): 58%
O=C(NCCCN1CCOCC1)c1ccc(Nc2ncc(Cl)c(-c3ccc(Cl)s3)n2)cc1  remaining binding (binding, competition with immobilised ligand; 1 µM): 46%
c1cnn2ncc(-c3ccnc(N4CCC45COC5)n3)c2c1  remaining binding (binding; 1 µM): 52%
COc1cnc(Nc2cccc(S(N)(=O)=O)c2)nc1N1CCN(c2ccccc2)CC1  remaining binding (binding, competition with immobilised ligand; 1 µM): 86%
CS(=O)(=O)N1CCCC(NC(=O)[C@H](CCC2CCCCC2)NC(=O)c2ccc(CNC(=O)c3cnc4ccccn34)cc2)C1 (stereo partly drawn)  remaining binding (cell-free assay, competition with immobilised ligand; 0.1 µM): 92%
c1cncc(-c2cccc(Nc3nccc(NC4CCCCC4)n3)c2)c1  remaining binding (binding, competition with immobilised ligand; 10 µM): 53%
CN(c1nccc(-c2cnn3ncccc23)n1)C1CC1  remaining binding (binding; 1 µM): 100%
O=C(c1ccc(Nc2ncc(Cl)c(-c3cc4ccccc4s3)n2)cc1)N1CCC(N2CCCC2)CC1  remaining binding (binding, competition with immobilised ligand; 1 µM): 41%
COc1ccc2c(c1)O[C@H](c1ccc(OC)c(OC)c1)C[C@@H]2NC(=O)C1(c2ccc3c(c2)OC(F)(F)O3)CC1  remaining binding (cell-free assay, competition with immobilised ligand; 1 µM): 75%
C[C@@H]1CCN(c2nccc(-c3cnn4ncccc34)n2)C1  remaining binding (binding; 1 µM): 18%
CCN1CCN(Cc2ccc(C(=O)Nc3ccc(C)c(Oc4ccc5c(c4)CC(=O)N5)c3)cc2C(F)(F)F)CC1  remaining binding (binding, competition with immobilised ligand; 1 µM): 100%
